Assay results as given in ChEMBL document CHEMBL5096237, “Orally Bioavailable Prodrugs of ψ-GSH: A Potential Treatment for Alzheimer's Disease” (J Med Chem, 2022).
Activity calls are given as the source filed them. The calls are words filed in the database; no cut-off is given here.

Columns and labels:
[1] = Stability in CD-1 mouse plasma assessed as half life at 1 uM measured upto 240 mins by LC-MS/MS analysis; assay type: ADME, cell-free; details: for t1/2: mouse, 4 h, 1 µM; for half-life at 1 µM: CD-1, mouse
In short: (§1)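 Compound at 1 μM final was incubated at 37 °C in plasma, brain homogenate, liver homogenate, simulated gastric fluid or simulated intestinal fluid. Aliquots taken at 0, 5, 15, 30, 60, 120 and 240 min were quenched with 3 volumes of acetonitrile containing 1% formic acid and centrifuged. Supernatants were analyzed by HPLC-UV (254 nm, after Fmoc-Cl derivatization) and/or LC-MS/MS to derive t1/2.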

[2] = Stability in CD-1 mouse assessed as half life at gastric phase of gastrointestinal tract at 1 uM measured upto 240 mins by LC-MS/MS analysis; assay type: ADME; details: for t1/2: mouse, 4 h, 1 µM; in short: as §1
[3] = Stability in CD-1 mouse assessed as half life at intestinal phase of gastrointestinal tract at 1 uM measured upto 240 mins by LC-MS/MS analysis; assay type: ADME; details: for t1/2: mouse, 4 h, 1 µM; in short: as §1
[4] = Stability in CD-1 mouse plasma at 250 mg/kg, po at 1 uM measured after 6 hrs by LC-MS/MS analysis; assay type: ADME, organism-based; details: in vivo
[5] = Reversal of resistant against po dosed Abeta1-42 induced cognitive impairment in mouse assessed as reduction in repetitive arm entries (reference value: 3.22+/-0.27); assay type: organism-based; details: in vivo
Mus musculus [6] = assay: Anti-alzheimer activity against oral dosed mouse brain assessed as reduction in AGE level by immunohistochemical analysis; assay type: functional, organism-based
Mus musculus [7] = assay: Anti-alzheimer activity against APP/PS1 mouse model assessed as increase in spatial memory development at 500 mg/kg, po measured after 4 days by Morris water maze test; assay type: functional, organism-based; details: time 4.0 day
Mus musculus [8] = assay: Anti-alzheimer activity against APP/PS1 mouse model assessed as time spent in the target quadrant at 500 mg/kg, po measured after 4 days by Morris water maze test (reference value: 16.39+/-3.39%); assay type: functional; details: time 4 day
Mus musculus [9] = assay: Anti-alzheimer activity against APP/PS1 mouse model assessed as escape latency at 500 mg/kg, po measured after 4 days by Morris water maze test (reference value: 6.64+/-1.58 sec); assay type: functional; details: time 4 day
Mus musculus [10] = assay: Anti-alzheimer activity against APP/PS1 mouse model assessed as reduction in insoluble Abeta1-42 at 500 mg/kg, po […] by ELISA assay relative to control; assay type: functional; set-up: scale not given: the % may be the effect or the level left
In short: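 APP/PS1 mice, 3–4 months old, were gavaged with ψ-GSH 500 mg/kg or saline three times weekly for 12 weeks. Insoluble brain Aβ1–42 was quantified by sandwich ELISA and expressed as % of saline-treated APP/PS1 mice.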

[11] = Stability in CD-1 mouse brain homogenate assessed as half life at 1 uM measured upto 240 mins by LC-MS/MS analysis; assay type: ADME, tissue-based
In short: (§2)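 Compound at 1 μM final was incubated at 37 °C in plasma, brain homogenate, liver homogenate, simulated gastric fluid or simulated intestinal fluid. Supernatants were analyzed by HPLC-UV (254 nm, after Fmoc-Cl derivatization) and/or LC-MS/MS to derive t1/2.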

[12] = Stability in CD-1 mouse liver homogenate assessed as half life at 1 uM measured upto 240 mins by LC-MS/MS analysis; assay type: ADME, tissue-based; in short: as §2
[13] = AUC in CD-1 mouse measured in per mg of brain tissue at 500 mg/kg, ip; assay type: ADME, organism-based; set-up: dose 500 mg/kg, route ip; details: in vivo
In short: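 Male CD-1 mice, eight weeks old, N = 4 per time point. They received oral prodrug at 250 mg/kg, or ψ-GSH at 500 mg/kg i.p. for comparison. Blood and brain were taken at 2, 4 and 6 h. Brain was homogenized 1:5 (w/v) in DPBS. Plasma and homogenate were treated with 100 mM N-ethylmaleimide for 10 min at ambient temperature, deproteinized with 3% sulfosalicylic acid, then quantified by positive-ESI LC-MS/MS MRM, with ψ-GSH read as its NEM adduct.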

Mus musculus [14] = organism: Mus musculus; assay: Anti-alzheimer activity against A-beta injected mouse assessed as reduction in microglial activation in dentate gyrase region by GFAP staining based analysis; assay type: functional, organism-based; details: in the assay text read “Iba1 staining” for “GFAP staining”
In short: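 C57BL/6 mice were dosed with compound at 250 mg/kg once daily for 12 days; Aβ1–42 oligomers were given i.c.v. on day 4. Half-brains were fixed in 4% PFA for 24 h and sucrose-cryoprotected. 40 μm coronal sections, every 12th (4–6 sections), were immunostained for GFAP (astrocytes) or Iba1 (microglia) by ABC/DAB after antigen retrieval. Stained area fraction in dorsal hippocampus or dentate gyrus was measured stereologically at ×40.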

Mus musculus [15] = assay: Anti-alzheimer activity against oral dosed mouse brain assessed as restoration of reduced GSH level by […]; assay type: functional, organism-based
In short: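 Brains from the i.c.v. Aβ1–42 mice were homogenized and deproteinized with metaphosphoric acid. After neutralization, samples were diluted in 50 mM MES (pH 6.0, 1 mM EDTA). GSH was measured by enzymatic recycling with DTNB, reading TNB absorbance at 412 nm.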

[16] = Reversal of resistant against ip dosed Abeta1-42 induced cognitive impairment in mouse assessed as reduction in repetitive arm entries (reference value: 3.22+/-0.27); details: in vivo

N[C@@H](CNC(=O)N1C(=O)SC[C@H]1C(=O)NCC(=O)O)C(=O)O
t1/2 [1]: 25.57 h

Cl.N[C@@H](CNC(=O)N[C@@H](CS)C(=O)NCC(=O)OC1CCCC1)C(=O)OC1CCCC1
t1/2 [2]: 4.87 h
t1/2 [3]: 5.24 h
t1/2 [1]: 72.2 h
Stability [4]: Stable
repetitive arm entries [5]: 1.8
Activity (Mus musculus [6]): Active

N[C@@H](CNC(=O)N[C@@H](CS)C(=O)NCC(=O)O)C(=O)O
Activity (Mus musculus [7]): Active
Activity (Mus musculus [8]): 21.76%
Time (Mus musculus [9]): 6.9 s
Activity (Mus musculus [10]): 90.8%
half-life at 1 µM ([2]; CD-1, mouse, gastric phase of gastrointestinal tract): 28.8 h
half-life at 1 µM ([3]; CD-1, mouse, intestinal phase of gastrointestinal tract): 1.28 h
half-life at 1 µM [1]: 0.23 h
half-life at 1 µM [11]: 1.51 h
half-life at 1 µM [12]: 0.02 h
AUC [13]: 8.06 nmol·h
Activity (Mus musculus [14]): Active
Activity (Mus musculus [15]): Active
repetitive arm entries [16]: 0.5

CCOC(=O)SC[C@H](NC(=O)NC[C@H](N)C(=O)OC1CCCC1)C(=O)NCC(=O)OC1CCCC1
t1/2 [1]: 61.32 h

CCOC(=O)SC[C@H](NC(=O)NC[C@H](N)C(=O)O)C(=O)NCC(=O)O
t1/2 [2]: 27.7 h
t1/2 [3]: 38.5 h
t1/2 [1]: 47.14 h

CC(=O)SC[C@H](NC(=O)NC[C@H](N)C(=O)O)C(=O)NCC(=O)O
t1/2 [2]: 28.88 h
t1/2 [3]: 5.02 h
t1/2 [1]: 5.8 h

N[C@@H](CNC(=O)N1CSC[C@H]1C(=O)NCC(=O)O)C(=O)O
half-life at 1 µM [1]: 30.6 h
half-life at 1 µM [12]: 116 h
